# Data reported in PubChem BioAssay.
# Activity calls are given as the source filed them.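 Rule for the calls, unless noted: active = viability at or below 30% in both replicate assays; inconclusive = viability at or below 30% in just one of the two assays; inactive = the rest.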
# Assays:
# [1] = SK-BR-3 cell growth inhibitors, pilot screen, 24 h, human (AID 572;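 active = viability at or below 10% of carrier control in both of two separate runs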;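 note: compound exposure lasted between 18 and 24 h rather than exactly 24 h; 100% = carrier-treated control wells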); conditions: SK-BR-3 viability, CellTiter-Glo luminescence, at 10 µM, stronger effect = lower value
# [2] = HUVEC growth inhibition – cell-based, human, primary screen (AID 575); conditions: HUVEC proliferation, CellTiter-Glo luminescence, 72 h; at 10 µM; stronger effect = lower value;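 note: 100% = median of untreated cell wells with 0.1% DMSO on each plate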
# In short: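 Assay system: primary human umbilical vein endothelial cells / Buffer or medium: endothelial basal medium with 2% FBS plus growth supplements / Compound dosing: one dose, 10 µM final, 0.1% DMSO / Timing: 72 h treatment at 37 °C / Signal: CTG luminescence / Benchmarks: 32 DMSO-only cell-control wells (high), 32 MePR drug-control wells (low) per plate / Plate: collagen-coated 384-well format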
# [3] = growth inhibitors of H69AR lung tumor, primary screen, human, duplicate replicates (AID 580;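 active = viability at or under a set limit in both replicates, limit being median viability minus 3 SD, cut at about 48% in these data, passing the limit was not always enough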;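 note: 100% = mean luminescence of untreated wells and 0% = no signal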); conditions: H69AR lung tumor cells viability, ATP luminescence, 72 h; at 10 µM; stronger effect = lower value
# [4] = reversal of MRP1-mediated doxorubicin resistance, pilot screen, H69AR cells, doxorubicin co-treatment (AID 601;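 active = viability loss from added drug above about 55%, and viability with drug at most 40%, in both replicates, limit read from the data, passing the limit was not always enough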); conditions: CellTiter-Glo, 72 h, at 10 µM; for differential viability (reversal): stronger effect = higher value
# [5] = 384-well plate pilot, post-Golgi transport modulator project, inhibition of yeast transport mutant growth (AID 636; in the data active = inhibition above about 31%); conditions: absorbance 615 nm, about 18 h, stronger effect = higher value
# [6] = growth suppression of yeast trafficking mutant, preliminary HTS, modulators of trafficking downstream of Golgi apparatus project, 1536-format plate, OD 615 nm (AID 637; in the data active = inhibition above about 30%); conditions: yeast transport mutant growth, absorbance 615 nm, 18 h; stronger effect = higher value
# [7] = H69AR cells + 2 uM doxorubicin, measured here: viability with 2 uM doxorubicin, stronger effect = lower value
# [8] = H69AR cells, compound alone cytotoxicity
Compound,viability [1],viability [2],viability [3],differential viability (reversal) ([4]; H69AR cells + 2 uM doxorubicin),"viability [4, 7] [%]","viability [4, 8] [%]",inhibition [5],inhibition [6]
CCCC1(C(=O)OC)NC(c2cc(OC)c(OC)c(OC)c2)C2C(=O)N(CC)C(=O)C21 (stereo not drawn),67% (inactive),98.3% (inactive),88.9% (inactive),-1.5% (inactive),90.4,88.9,-4.93% (inactive),21.4% (inactive)
C#CCN(C)Cc1ccccc1,96% (inactive),94.3% (inactive),93.8% (inactive),-6.42% (inactive),100,93.8,0.26% (inactive),-1.17% (inactive)
CC1CC(C)CN(CC(=O)Nc2ccc(S(N)(=O)=O)cc2)C1 (stereo not drawn),96% (inactive),96.9% (inactive),84.9% (inactive),2.1% (inactive),82.8,84.9,3.29% (inactive),-2.58% (inactive)
O=S(=O)(Nn1cnnc1)c1ccccc1Cl,84% (inactive),109% (inactive),89.3% (inactive),-3.4% (inactive),92.7,89.3,4% (inactive),7.09% (inactive)
C/C(=N\O)C(=O)C(CN1CCCCC1)CN1CCCCC1,116% (inactive),95.6% (inactive),8.43% (active),5.9% (inactive),2.52,8.43,1.95% (inactive),-7% (inactive)
COc1cccc2c(=O)cc(C)n(CC(=O)Nc3ccc(C)c(C)c3)c12,105% (inactive),84.5% (inactive),95.5% (inactive),13.4% (inactive),82.1,95.5,-8.4% (inactive),-2.91% (inactive)
C=CCNc1nc2c(c(=O)n(C)c(=O)n2C)n1CCCCCC,92% (inactive),60.4% (inactive),82.6% (inactive),0.165% (inactive),82.4,82.6,-5.73% (inactive),5.27% (inactive)
O=C(Nc1ccccc1)N1CCC(c2ccccc2)C1 (stereo not drawn),62% (inactive),109% (inactive),86.7% (inactive),19.2% (inactive),67.5,86.7,-2.6% (inactive),4.92% (inactive)
COc1ccc(C)cc1-n1nnnc1SC/C(O)=C(\C#N)c1nc2ccccc2[nH]1,96% (inactive),86.6% (inactive),85.2% (inactive),-13.1% (inactive),98.4,85.2,-4.11% (inactive),1.27% (inactive)
COC(=O)CCn1nnc(-c2ccc(C)cc2)n1,90% (inactive),109% (inactive),94.1% (inactive),3.69% (inactive),90.4,94.1,-6% (inactive),-2.91% (inactive)
CC(C)(Oc1ccc(CCNC(=O)c2ccc(Cl)cc2)cc1)C(=O)O,95% (inactive),83.1% (inactive),105% (inactive),8.17% (inactive),96.8,105,-4.29% (inactive),-0.67% (inactive)
CC(=O)c1c(C)nn(C(C)CC(=O)O)c1C (stereo not drawn),113% (inactive),97.8% (inactive),97.5% (inactive),8.11% (inactive),89.3,97.5,-1.95% (inactive),-4.75% (inactive)
OC[C@H]1O[C@@H](n2cnc3c(Nc4ccccc4)ncnc32)[C@H](O)[C@@H]1O,95% (inactive),71.9% (inactive),84.4% (inactive),2.24% (inactive),82.1,84.4,-2.34% (inactive),1.17% (inactive)
CCOC(=O)c1cnc2c(OC)cccc2c1N1CCN(c2ccc(OC)cc2)CC1,124% (inactive),66.1% (inactive),79.6% (inactive),20.9% (inactive),58.7,79.6,-3.38% (inactive),0.63% (inactive)
CSc1oc(-c2ccccc2)nc1S(=O)(=O)c1ccc(F)cc1,92% (inactive),73.2% (inactive),82.6% (inactive),0.495% (inactive),82.1,82.6,-6.3% (inactive),-1.61% (inactive)
Cc1cc(C(F)(F)F)c2c(C)nn(CCc3nn[nH]n3)c2n1,105% (inactive),91.4% (inactive),96.1% (inactive),-1.98% (inactive),98.1,96.1,0.14% (inactive),12.2% (inactive)
CCN(CCCc1ccccc1)CCCc1ccccc1,76% (inactive),77.6% (inactive),78.6% (inactive),-12.7% (inactive),91.2,78.6,2.34% (inactive),15% (inactive)
Cc1nc(NC2=NCN(CCCN3CCOCC3)CN2)nc2c(C)cccc12,158% (inactive),67.4% (inactive),53.4% (inactive),-12.3% (inactive),65.8,53.4,-4.34% (inactive),0.16% (inactive)

Compound,viability [1],viability [2],viability [3],differential viability (reversal) ([4]; H69AR cells + 2 uM doxorubicin),"viability [4, 7] [%]","viability [4, 8] [%]",inhibition [5],inhibition [6]
CCCNS(=O)(=O)c1ccc(OCC(=O)Nc2ccccc2F)cc1,96.5% (inactive),90.3% (inactive),87.3% (inactive),8.17% (inactive),79.1,87.3,-4.21% (inactive),-0.81% (inactive)
O=C(Cc1cccs1)N(c1ccccc1)C1C=CS(=O)(=O)C1 (stereo not drawn),118% (inactive),107% (inactive),106% (inactive),28.9% (inactive),76.7,106,-3.07% (inactive),-1.64% (inactive)
Cc1ccc(Nc2nc(Oc3ccc(=O)[nH]n3)nc(N(C)C)n2)cc1,81% (inactive),101% (inactive),94% (inactive),16.1% (inactive),77.9,94,-3.7% (inactive),1.94% (inactive)
Cc1csc(NC(=O)c2ccccc2C(=O)O)n1,103% (inactive),108% (inactive),95.3% (inactive),-0.43% (inactive),95.8,95.3,-2.27% (inactive),1.27% (inactive)
CN(c1ccc(OCc2nnc(-c3ccccc3)o2)cc1)S(=O)(=O)c1ccccc1,99% (inactive),96.6% (inactive),82.9% (inactive),2.42% (inactive),80.5,82.9,-7.7% (inactive),-5.45% (inactive)
Cc1ccc(N2CCN(c3ccc(C)cc3)C(CC(=O)O)C2=O)cc1 (stereo not drawn),92% (inactive),98.2% (inactive),97.4% (inactive),4.25% (inactive),93.2,97.4,-5.89% (inactive),-3.23% (inactive)
O=C(Cn1cnc2c(cnn2-c2ccc(F)cc2)c1=O)N1CCN(c2ccccc2)CC1,97% (inactive),94% (inactive),70.3% (inactive),4.54% (inactive),65.8,70.3,0.39% (inactive),-5.57% (inactive)
COc1ccc(C(=O)NC(=O)CSc2nnc(-c3ccco3)n2-c2ccccc2)cc1,90% (inactive),109% (inactive),105% (inactive),16.3% (inactive),88.7,105,-7.3% (inactive),-0.55% (inactive)
Cc1c(C(=O)NCc2ccoc2)oc2ccc3c(c12)C(=O)CC(C)(C)O3,129% (inactive),75.1% (inactive),76.2% (inactive),-2.74% (inactive),78.9,76.2,-0.52% (inactive),3.77% (inactive)
Cc1cc(Cl)ccc1OCC(=O)Nn1c(C)ccc1C,68% (inactive),101% (inactive),94% (inactive),11.1% (inactive),82.9,94,-1.37% (inactive),-4.68% (inactive)
CC(=O)Nc1ccc(S(=O)(=O)NCc2csc(-c3cccnc3)n2)cc1,97% (inactive),101% (inactive),97.6% (inactive),-4.67% (inactive),102,97.6,-1.69% (inactive),1.8% (inactive)
COc1ccc(CC(=O)Nc2cc(Cl)ccc2O)cc1,110% (inactive),84.5% (inactive),81.1% (inactive),0.69% (inactive),80.4,81.1,-4.53% (inactive),-3.09% (inactive)
CCOC(=O)C(C)C1(O)c2ccccc2-c2ncccc21 (stereo not drawn),91% (inactive),98.6% (inactive),102% (inactive),13% (inactive),88.6,102,-5.81% (inactive),1.27% (inactive)
CSc1ccccc1NC(=O)CN(c1ccccc1)S(=O)(=O)N(C)C,83% (inactive),98.3% (inactive),87.7% (inactive),2.04% (inactive),85.7,87.7,-8.49% (inactive),0.18% (inactive)
O=C(O)c1cc2cc(F)ccc2[nH]1,110% (inactive),78.4% (inactive),94.5% (inactive),-17.1% (inactive),112,94.5,-1.82% (inactive),-4.67% (inactive)
O=C(Nc1ccccc1Cl)c1c(F)c(F)c(F)c(F)c1F,106% (inactive),106% (inactive),90.2% (inactive),-7.56% (inactive),97.8,90.2,3.15% (inactive),7.09% (inactive)
CN1CCN(C(=O)c2ccc3c(=O)n(CCc4ccccc4)c(=S)[nH]c3c2)CC1,102% (inactive),66.2% (inactive),81.6% (inactive),25.3% (inactive),56.3,81.6,-1.95% (inactive),-2.46% (inactive)
CCOC(=O)C1(CC)NC(c2cccc(F)c2)C2C(=O)N(CC)C(=O)C21 (stereo not drawn),104% (inactive),96.1% (inactive),97.6% (inactive),5.01% (inactive),92.6,97.6,-3.29% (inactive),3.06% (inactive)
